From ChEMBL document CHEMBL2311469, “Development of new cathepsin B inhibitors: combining bioisosteric replacements and structure-based design to explore the structure-activity relationships of nitroxoline derivatives” (J Med Chem, 2013)
Active and inactive are the calls of the source. No cut-off for these calls is given here.

What was measured:
Cathepsin B [1] = biological target: T1, Cathepsin B (Homo sapiens, UniProt P07858); assay: Inhibition of human recombinant cathepsin B exopeptidase activity using Abz-Gly-Ile-Val-Arg-Ala-Lys(Dnp)-OH substrate
Cathepsin B [2] = biological target: T1, Cathepsin B; assay: Inhibition of human recombinant cathepsin B endopeptidase activity using Z-Arg-Arg-AMC substrate
Cathepsin B [3] = biological target: T1, Cathepsin B; assay: Mixed inhibition of human recombinant cathepsin B endopeptidase activity using Z-Arg-Arg-AMC substrate assessed as inhibition constant for enzyme-substrate-inhibitor complex
Cathepsin B [4] = biological target: T1, Cathepsin B; assay: Noncompetitive inhibition of human recombinant cathepsin B exopeptidase activity using Abz-Gly-Ile-Val-Arg-Ala-Lys(Dnp)-OH substrate
How it was run: (§1)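 Human recombinant catB, preactivated 5 min at 37 °C in assay buffer containing 0.1% PEG 8000, 5 mM DTT and 1.5 mM EDTA. […] Exopeptidase: 60 mM acetate pH 5.0, Abz-GIVRAK(Dnp)-OH 1/3/6 μM (Km 6.3 μM). Inhibitor 0–200 μM, 5% DMSO, 37 °C, fluorescence rate; two runs in duplicate.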

Cathepsin B [5] = biological target: T1, Cathepsin B; assay: Mixed inhibition of human recombinant cathepsin B […] assessed as inhibition constant for enzyme-inhibitor complex
Cathepsin B [6] = biological target: T1, Cathepsin B; assay: Mixed inhibition of cathepsin B (unknown origin) endopeptidase activity assessed as inhibition constant for enzyme-inhibitor complex
Cathepsin B [7] = biological target: T1, Cathepsin B; assay: Inhibition of human recombinant cathepsin B exopeptidase activity using Abz-Gly-Ile-Val-Arg-Ala-Lys(Dnp)-OH substrate at 50 uM
How it was run: (§2)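 Single-point screen at 50 μM inhibitor with 5% DMSO and 0.01% Triton X-100, at 37 °C. Endopeptidase: catB 5 nM with Z-Arg-Arg-AMC 5 μM, phosphate pH 6.0, ex 380/em 460 nm. Exopeptidase: catB 0.5 nM with Abz-GIVRAK(Dnp)-OH 1 μM, acetate pH 5.0, ex 320/em 420 nm. Relative inhibition = 100(1 − vi/vo). Two runs in duplicate.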

Homo sapiens [8] = species on record: Homo sapiens; assay: Selectivity ratio of Ki for human recombinant cathepsin L to Ki for human recombinant cathepsin B
Homo sapiens [9] = species on record: Homo sapiens; assay: Selectivity ratio of Ki for human liver cathepsin H to Ki for human recombinant cathepsin B
Cathepsin B [10] = biological target: T1, Cathepsin B; assay: Inhibition of human recombinant cathepsin B endopeptidase activity using Z-Arg-Arg-AMC substrate at 50 uM; how it was run: as §2
Cathepsin B [11] = biological target: T1, Cathepsin B; assay: Noncompetitive inhibition of cathepsin B (unknown origin) exopeptidase activity assessed as inhibition constant for enzyme-inhibitor complex
Cathepsin B [12] = biological target: T1, Cathepsin B; assay: Mixed inhibition of cathepsin B (unknown origin) endopeptidase activity assessed as inhibition constant for enzyme-substrate-inhibitor complex
Pro-cathepsin H [13] = biological target: T2, Pro-cathepsin H (Homo sapiens, UniProt P09668); assay: Noncompetitive inhibition of human liver cathepsin H endopeptidase activity using R-AMC substrate assessed as inhibition constant for enzyme-inhibitor complex
T2 sequence (P09668 whole entry): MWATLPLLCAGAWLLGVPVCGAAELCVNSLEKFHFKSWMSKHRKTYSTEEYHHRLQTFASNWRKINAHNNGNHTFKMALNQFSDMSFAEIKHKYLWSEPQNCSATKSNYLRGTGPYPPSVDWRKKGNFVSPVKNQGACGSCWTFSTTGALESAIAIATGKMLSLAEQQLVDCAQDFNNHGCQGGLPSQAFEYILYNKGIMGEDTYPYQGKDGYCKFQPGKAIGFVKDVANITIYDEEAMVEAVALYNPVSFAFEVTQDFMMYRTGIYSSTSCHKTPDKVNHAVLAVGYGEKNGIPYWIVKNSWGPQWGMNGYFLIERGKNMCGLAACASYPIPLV
How it was run: (§3)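 Native catH isolated from human liver was preactivated for 5 min at 37 °C in 100 mM phosphate pH 6.8 with 0.1% PEG 8000, 5 mM DTT and 1.5 mM EDTA. Arg-AMC was used at 20, 80 and 160 μM, with inhibitor at 0–200 μM (seven levels) and 5% DMSO. […] Run twice in duplicate.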

MCF-10A [14] = assay: Increase in proliferation of human MCF10A neoT cells expressing c-Ha-Ras oncogene at 5 uM measured at 15 mins interval up to 3 days; assay type: ADME, cell-based
How it was run: (§4)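 MCF-10A neoT cells, 7500 per well, monitored on the xCELLigence impedance system (cell index read every 15 min). After ~10 h, in log growth, 2.5 or 5 μM compound or 0.2% DMSO was added. Run for 72 h, with medium containing inhibitor renewed every 24 h.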

Procathepsin L = Procathepsin L (Homo sapiens, UniProt P07711); assay: Competitive inhibition of human recombinant cathepsin L endopeptidase activity using Z-FR-AMC substrate expressed in Escherichia coli assessed as inhibition constant for enzyme-inhibitor complex
Chain of Procathepsin L (P07711 whole entry): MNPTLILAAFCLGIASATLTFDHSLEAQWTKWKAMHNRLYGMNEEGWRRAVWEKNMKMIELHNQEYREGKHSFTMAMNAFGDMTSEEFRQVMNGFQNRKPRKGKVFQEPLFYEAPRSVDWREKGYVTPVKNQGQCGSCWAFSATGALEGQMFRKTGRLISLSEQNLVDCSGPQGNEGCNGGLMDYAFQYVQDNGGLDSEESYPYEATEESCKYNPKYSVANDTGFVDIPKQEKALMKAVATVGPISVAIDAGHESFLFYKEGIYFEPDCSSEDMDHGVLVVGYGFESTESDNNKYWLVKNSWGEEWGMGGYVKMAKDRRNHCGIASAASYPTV
How it was run: (§5)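 Ki from rates at three substrate levels with inhibitor at 0, 20, 40, 60, 80, 100 and 200 μM. Enzymes were preactivated 5 min at 37 °C. CatL (recombinant, E. coli): 100 mM acetate pH 5.5, Z-Phe-Arg-AMC 0.5/1/4 μM. CatH (native, human liver): 100 mM phosphate pH 6.8, Arg-AMC 20/80/160 μM. Buffers held 0.1% PEG 8000, 5 mM DTT and 1.5 mM EDTA, plus 5% DMSO. Two runs in duplicate.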

MCF-10A [15] = assay: Cytotoxicity against human MCF10A neoT cells expressing c-Ha-Ras oncogene at 5 uM measured at 15 mins interval up to 3 days; assay type: cell-based; how it was run: as §4
MCF-10A [16] = assay: Increase in proliferation of human MCF10A neoT cells expressing c-Ha-Ras oncogene at 2.5 uM measured at 15 mins interval up to 3 days; assay type: ADME, cell-based; how it was run: as §4
Pro-cathepsin H [17] = biological target: T2, Pro-cathepsin H; assay: Noncompetitive inhibition of human liver cathepsin H endopeptidase activity using R-AMC substrate assessed as inhibition constant for enzyme-substrate-inhibitor complex; how it was run: as §3
Cathepsin B [18] = biological target: T1, Cathepsin B; conditions: MCF10A neoT, 5 uM
MCF-10A [19] = assay: Inhibition of human MCF10A neoT cell invasion expressing c-Ha-Ras oncogene at 5 uM after 30 mins relative to DMSO-treated control; assay type: functional; conditions: 72 h, in the assay text read “after 72 hrs” for “after 30 mins”
How it was run: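 xCELLigence CIM-16 invasion assay. Upper chamber coated with 5 mg/mL Matrigel; lower well coated with bovine fibronectin. Compound 5 μM or 0.05% DMSO in both chambers, equilibrated 30 min at 37 °C. Then 3 × 10^4 cells seeded in serum-free medium, cell index read every 15 min for 72 h. Invasion = cell index with compound / DMSO; mean ± SD, n = 4, two experiments.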

Cathepsin B [20] = biological target: T1, Cathepsin B; conditions: MCF10A neoT, 5 uM; remark: listed apart in the source
Cathepsin B [21] = biological target: T1, Cathepsin B; assay: Uncompetitive inhibition of human recombinant […] assessed as inhibition constant for enzyme-substrate-inhibitor complex
MCF-10A [22] = assay: Cytotoxicity against human MCF10A neoT cells expressing c-Ha-Ras oncogene at 2.5 uM measured at 15 mins interval up to 3 days; assay type: cell-based; how it was run: as §4
Cathepsin B [23] = biological target: T1, Cathepsin B; assay: Competitive inhibition of human recombinant cathepsin B exopeptidase activity using Abz-Gly-Ile-Val-Arg-Ala-Lys(Dnp)-OH substrate assessed as inhibition constant for enzyme-inhibitor complex; how it was run: as §1
Cathepsin B [24] = biological target: T1, Cathepsin B; assay: Mixed inhibition of human recombinant cathepsin B exopeptidase activity using Abz-Gly-Ile-Val-Arg-Ala-Lys(Dnp)-OH substrate assessed as inhibition constant for enzyme-inhibitor complex
How it was run: (§6)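 Recombinant human catB was preactivated for 5 min at 37 °C in 60 mM acetate pH 5.0 with 0.1% PEG 8000, 5 mM DTT and 1.5 mM EDTA. Abz-GIVRAK(Dnp)-OH was used at 1, 3 and 6 μM (Km 6.3 μM), with inhibitor at 0–200 μM (seven levels) and 5% DMSO. […] Run twice, each in duplicate.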

Cathepsin B [25] = biological target: T1, Cathepsin B; assay: Mixed inhibition of human recombinant cathepsin B exopeptidase activity using Abz-Gly-Ile-Val-Arg-Ala-Lys(Dnp)-OH substrate assessed as inhibition constant for enzyme-substrate-inhibitor complex; how it was run: as §6
Pro-cathepsin H [26] = biological target: T2, Pro-cathepsin H; assay: Uncompetitive inhibition of human liver cathepsin H endopeptidase activity using R-AMC substrate assessed as inhibition constant for enzyme-substrate-inhibitor complex; how it was run: as §5

SMILES: N#CCN(CC#N)c1ccc([N+](=O)[O-])c2ccccc12
- inhibition (Cathepsin B [1]): inactive
- inhibition (Cathepsin B [2]): inactive

SMILES: CN(C)c1ccc([N+](=O)[O-])c2cccnc12
- inhibition (Cathepsin B [1]): inactive
- inhibition (Cathepsin B [2]): inactive

SMILES: O=[N+]([O-])c1ccc(NCc2ccccc2)c2ncccc12
- Ki (Cathepsin B [3]): 127 µM
- Ki (Cathepsin B [4]): 364 µM
- Ki (Cathepsin B [5]): 349 µM

SMILES: O=[N+]([O-])c1ccc(O)c2ncccc12 [NITROXOLINE]
- Ki (Cathepsin B [6]): 154 µM
- inhibition (Cathepsin B [7]): 24.7%
- Ratio Ki (Homo sapiens [8]): 4.8
- Ratio Ki (Homo sapiens [9]): 7.4
- inhibition (Cathepsin B [10]): 21.9%
- Ki (Cathepsin B [11]): 272 µM
- Ki (Cathepsin B [12]): 39.5 µM

SMILES: C[C@@H]1CCCCN1Cc1cc([N+](=O)[O-])c2cccnc2c1O
- Ki (Cathepsin B [3]): 116 µM
- Ki (Cathepsin B [4]): 243 µM
- Ki (Cathepsin B [5]): 203 µM

SMILES: N#CCNc1ccc([N+](=O)[O-])c2ccccc12
- inhibition (Cathepsin B [1]): inactive
- inhibition (Cathepsin B [2]): inactive

SMILES: N#CCNCc1cc([N+](=O)[O-])c2cccnc2c1O
- Ki (Pro-cathepsin H [13]): 129 µM
- Activity (MCF-10A [14]): 117%
- Ki (Procathepsin L): 124 µM
- Activity (MCF-10A [15]): Non-toxic
- Ratio Ki (Homo sapiens [8]): 23
- Activity (MCF-10A [16]): 113%
- Ratio Ki (Homo sapiens [9]): 24
- Ki (Pro-cathepsin H [17]): 129 µM
- inhibition (Cathepsin B [18]): Active
- Ki (Cathepsin B [4]): 426 µM
- inhibition at 5 µM (MCF-10A [19]): 80%
- inhibition (Cathepsin B [20]): Active
- Ki (Cathepsin B [21]): 5 µM
- Activity (MCF-10A [22]): Non-toxic

SMILES: O=C(O)c1cc([N+](=O)[O-])c2cccnc2c1O
- Ki (Cathepsin B [21]): 117 µM
- Ki (Cathepsin B [23]): 221 µM

SMILES: O=[N+]([O-])c1ccc(N2CCCC2)c2ncccc12
- inhibition (Cathepsin B [1]): inactive

SMILES: O=[N+]([O-])c1cc(CN2CCN(Cc3ccncc3)CC2)c(O)c2ncccc12
- Ki (Cathepsin B [3]): 94 µM
- Ki (Cathepsin B [4]): 162 µM
- Ki (Cathepsin B [5]): 143 µM

SMILES: N#CCN(Cc1ccccc1)Cc1cc([N+](=O)[O-])c2cccnc2c1O
- Ki (Cathepsin B [24]): 79 µM
- Ki (Cathepsin B [21]): 19 µM
- Ki (Cathepsin B [25]): 8 µM

SMILES: Nc1c(Br)cc([N+](=O)[O-])c2ccccc12
- Ki (Pro-cathepsin H [26]): 354 µM
- Ki (Procathepsin L): 182 µM
- Ratio Ki (Homo sapiens [8]): > 6
- Ratio Ki (Homo sapiens [9]): 11
- Ki (Cathepsin B [4]): 212 µM
- Ki (Cathepsin B [21]): 32 µM

SMILES: CCN(CC)C(=O)C1CCCN(c2ccc([N+](=O)[O-])c3cccnc23)C1 (racemic)
- Ki (Cathepsin B [24]): 105 µM
- Ki (Cathepsin B [3]): 117 µM
- Ki (Cathepsin B [25]): 36 µM
- Ki (Cathepsin B [5]): 155 µM

SMILES: O=C(O)[C@@H]1CCCC[C@@H]1NCc1cc([N+](=O)[O-])c2cccnc2c1O
- Ki (Cathepsin B [3]): 125 µM
- Ki (Cathepsin B [23]): 250 µM
- Ki (Cathepsin B [5]): 181 µM

SMILES: O=[N+]([O-])c1ccc(NCc2ccccn2)c2ncccc12
- Ki (Cathepsin B [3]): 87 µM
- Ki (Cathepsin B [4]): 47 µM
- Ki (Cathepsin B [5]): 107 µM

SMILES: O=[N+]([O-])c1cc(CN2CCN(Cc3cccnc3)CC2)c(O)c2ncccc12
- Ki (Cathepsin B [3]): 171 µM
- Ki (Cathepsin B [4]): 364 µM
- Ki (Cathepsin B [5]): 311 µM

SMILES: O=[N+]([O-])c1ccc(N2CCOCC2)c2ncccc12
- Ki (Cathepsin B [3]): 153 µM
- Ki (Cathepsin B [4]): 155 µM
- Ki (Cathepsin B [5]): 180 µM

SMILES: CCOC(=O)C1CCN(c2ccc([N+](=O)[O-])c3cccnc23)CC1
- Ki (Cathepsin B [3]): 113 µM
- Ki (Cathepsin B [4]): 38 µM
- Ki (Cathepsin B [5]): 162 µM
